Active and inactive are the calls of the source.
Columns and labels:
[1] = Cytotoxicity against MDBK cells after 48 to 96 hrs by MTT assay; assay type: cell-based, Bos taurus; conditions: cattle
Procedure, shortened: (§1)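 Mock-infected cells in maintenance medium, MDBK at 6 × 10^5 and BHK at 1 × 10^6 cells/mL initial density, with or without serial compound dilutions. Run in parallel with antiviral assays. Viability by MTT after 48–96 h at 37 °C, 5% CO2. CC50 = concentration reducing viability 50%.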

Yellow fever virus = assay: Antiviral activity against Yellow fever virus infected in BHK-21 cells assessed as inhibition of virus-induced cytopathicity after 3 to 4 days by MTT assay; assay type: functional, organism-based
[2] = system: Mammalian orthoreovirus 1; assay: Antiviral activity against Reovirus-1 infected in BHK-21 cells assessed as inhibition of virus-induced cytopathicity after 3 to 4 days by MTT assay; assay type: functional, organism-based; conditions: Mammalian orthoreovirus 1, BHK-21
Procedure, shortened: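 BHK-21 cells seeded at 5 × 10^4 cells/well, grown overnight to confluent monolayers at 37 °C in 5% CO2, then infected at m.o.i. 0.01 in serum-free medium. One hour later, MEM Earle's with 1% final inactivated FCS added, with or without serial compound dilutions. Viability read by MTT after 3–4 days at 37 °C. EC50 is the concentration giving 50% protection from cytopathogenicity.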

[3] = (§2) Cytotoxicity against human MT4 cells after 96 hrs by MTT assay; assay type: cell-based; conditions: MT4 cells
Procedure, shortened: (§3)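 Exponentially growing mock-infected MT-4 seeded at 1 × 10^5 cells/mL in RPMI-1640 with 10% FCS, penicillin and streptomycin. Incubated with or without serial compound dilutions at 37 °C, 5% CO2. Viability by MTT after 96 h. CC50 = concentration reducing viability 50%.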

[4] = Cytotoxicity against hamster BHK21 cells assessed as reduction in cell viability after 48 to 96 hrs by MTT assay; assay type: cell-based, Mesocricetus auratus, BHK-21; procedure, shortened: as §1
[5] = system: Respiratory syncytial virus; assay: Antiviral activity against Respiratory syncytial virus A2 infected in Vero-76 cells after 5 days by plaque reduction assay; assay type: functional, organism-based; conditions: human respiratory syncytial virus, A2, Vero 76, 120 h
Poliovirus 1 = assay: Antiviral activity against Human poliovirus 1 strain Sabin after 2 days by plaque reduction assay; assay type: functional; conditions: for EC50: Enterovirus C, 48 h
[6] = (§4) Cytotoxicity against african green monkey Vero 76 cells by crystal violet staining; assay type: cell-based; conditions: chlorocebus sabaeus, Vero 76 cells
Procedure, shortened: (§5)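 Mock-infected Vero 76 seeded at 4 × 10^5 cells/mL, run in parallel with plaque assays, with or without serial compound dilutions. Cell number of monolayers determined by crystal violet staining. CC50 = concentration reducing viable cell number 50%.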

Human alphaherpesvirus 1 = assay: Antiviral activity against HSV1 infected in Vero-76 cells after 3 days by plaque reduction assay; assay type: functional, organism-based; conditions: Human alphaherpesvirus 1, Vero 76, 72 h
MT4 = assay: as §2; assay type: cell-based; conditions: mt4, 96 h; procedure, shortened: as §3
Coxsackievirus B2 = assay: Antiviral activity against Coxsackie virus type B2 virus infected in african green monkey Vero-76 cells after 3 days by plaque reduction assay; assay type: functional, organism-based; conditions: Enterovirus B, Vero 76, 72 h
Procedure, shortened: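 Vero 76 cells seeded at 2 × 10^5 cells/well, grown overnight to confluence at 37 °C in 5% CO2, then infected at 50–100 PFU/well. Unadsorbed virus removed. Overlay of DMEM with 1% inactivated FCS and 0.75% methylcellulose, with or without serial compound dilutions. After 3 days at 37 °C, fixed and stained with crystal violet in PBS/50% ethanol; plaques counted. EC50 is the concentration reducing plaque number by 50%.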

[7] = system: Bovine viral diarrhea virus 1; assay: Antiviral activity against Bovine viral diarrhea virus infected in MDBK cells assessed as inhibition of virus-induced cytopathicity after 3 to 4 days by MTT assay; assay type: functional, organism-based; conditions: Bovine viral diarrhea virus isolates and strains
[8] = system: Vesicular stomatitis virus; assay: Antiviral activity against Vesicular stomatitis virus after 2 days by plaque reduction assay; assay type: functional, organism-based
[9] = system: Human immunodeficiency virus 1; assay: Antiviral activity against HIV1 infected in human MT4 cells assessed as inhibition of virus-induced cytopathicity after 4 days by MTT assay; assay type: functional, organism-based
Vaccinia virus = assay: Antiviral activity against Vaccinia virus after 3 days by plaque reduction assay; assay type: functional, organism-based; conditions: Orthopoxvirus vaccinia
Vero = assay: as §4; assay type: cell-based; conditions: chlorocebus sabaeus, vero; procedure, shortened: as §5

Row | Compound | CC50 ([1]; MDBK cells) [µM] | EC50 (Yellow fever virus) [µM] | EC50 [2] [µM] | CC50 at 96 h [3] [µM] | CC50 ([4]; bhk-21) [µM] | EC50 [5] [µM] | EC50 (Poliovirus 1) [µM] | CC50 [6] [µM] | EC50 (Human alphaherpesvirus 1) [µM] | CC50 (MT4) [µM] | CC50 ([4]; BHK21 cells) [µM] | EC50 (Coxsackievirus B2) [µM] | EC50 [7] [µM] | Activity [8] | inhibition [9] | Activity (Vaccinia virus) | CC50 ([1]; mdbk) [µM] | CC50 (Vero) [µM] | Activity (Poliovirus 1)
1 | C[C@@]1(O)[C@H](O)[C@@H](CO)O[C@H]1n1cnc2c(=O)[nH]c(N)nc21 [2'-B-METHYL-GUANOSINE] | > 100 | 1.8 | 2.4 | > 100 | 90 | > 100 | > 100 | > 100 | > 100 |  |  |  |  |  |  |  |  |  | 
2 | NC(=O)c1ncn([C@@H]2O[C@H](CO)[C@@H](O)[C@H]2O)n1 [RIBAVIRIN] | > 100 | > 100 | > 100 |  |  | 7 | > 100 | > 100 | > 100 | 31 | > 100 | > 100 | 7 |  |  |  |  |  | 
3 | Nc1nc2c(ncn2COCCO)c(=O)[nH]1 [ACYCLOVIR] | > 100 | > 100 | > 100 | > 100 |  | > 100 | > 100 | > 100 |  |  | > 100 | > 100 | > 100 |  |  |  |  |  | 
4 | CN(C)CCCN(/N=N/c1ccccc1)c1cccc(C(F)(F)F)c1 | 38 | ≥ 49 | > 49 | 14 |  | > 20 | > 20 | 20 | 14 |  | 49 | ≥ 20 | > 38 | inactive | inactive | inactive |  |  | 
5 | Fc1ccc(F)c(/N=N/Nc2cccc(C(F)(F)F)c2)c1 |  | 80 | > 100 |  | > 100 | 10 | > 80 |  | > 80 | > 100 |  | > 80 | > 100 | inactive | inactive | inactive | > 100 | 80 | 
6 | c1ccc(/N=N/c2ccc(NC[C@@H]3CCCN4CCCC[C@H]34)c3c2CCCC3)cc1 |  | ≥ 100 | > 100 |  | > 100 | > 80 |  |  | > 80 | 100 |  | > 80 | 30 | inactive | inactive | inactive | > 100 | 80 | inactive
7 | CN(/N=N/c1cccc([N+](=O)[O-])c1)c1ccccc1 |  | > 100 | 33 |  | > 100 | 15 | 29 |  | > 100 | > 100 |  | > 100 | > 82 | inactive | inactive | inactive | 82 | > 100 | 
